# Where two headings read alike, the source gives them in different places.
# Assays:
# [1] = rats, oral route; cited from earlier work
# [2] = dogs, cited from earlier work
# [3] = Part I single ascending-dose pharmacokinetics; assay type: in vivo, human; settings: for t max / AUCt / AUC∞ / C max / CL/F_obs / V z/F_obs / t ½ / λz: part I, fasted; for t max: mean (range) per footnote; for AUCt / AUC∞ / C max / CL/F_obs / V z/F_obs / t ½ / λz: mean ± SD
# PHD enzyme = settings: read-out: concentration of drug producing 50% inhibition [IC50]; HepG2 cells, HIF stabilization; cited from earlier work
# [4] = tested on: serum erythropoietin (EPO), hemoglobin, hematocrit, reticulocyte count; experiment: Part II pharmacodynamics; assay type: in vivo, human; settings: for serum EPO C max: placebo 11.0 mIU/L
# Method in brief: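 Serum EPO, hemoglobin, hematocrit and reticulocyte count were measured in blood taken before and after oral dosing. Regimens: part I single fasted doses 10–300 mg vs placebo; part II 100–300 mg on Days 1, 3, 5 vs placebo; part III single 150 mg, fasted vs fed, men and women. EPO expressed baseline-corrected. Post-dose vs baseline compared by paired two-sided t test, α = 0.05.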
# Part I safety assessment = assay type: in vivo, human
# Method in brief: (§1)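 Safety monitored under ICH-GCP in each part (single 10–300 mg; alternate-day 100–300 mg; 150 mg fasted/fed crossover). Assessments: adverse events coded with MedDRA version 18.0, clinical examinations, frequent vital signs, 12-lead ECGs, clinical laboratory tests, and continuous ECG for 24 h post-dose in parts I and II. Post-dose vs baseline compared by paired two-sided t test, α = 0.05.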
# [5] = Part II safety assessment; assay type: in vivo, human
# Method in brief: as §1
# [6] = rats, 1-month toxicity study; cited from earlier work
# hemoglobin levels = settings: cited from earlier work
# [7] = Part III sex and food effect pharmacokinetics; assay type: in vivo, human; settings: for AUCt / AUC∞ / C max / CL/F_obs / HL_Lambda_z (terminal half-life) / V z/F_obs / λz: part III, single oral 150 mg, n = 10, mean ± SD
# Method in brief: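 Open-label crossover at a single 150 mg oral dose, with at least 14 days washout and an overnight fast of at least 10 h before each dose. Period I: 12 subjects (6 men, 6 women), fasted. Period II: 10 subjects (5 men, 5 women) given a high-fat, roughly 800–1000 calorie breakfast 30 min pre-dose. Drug measured in diluted blood by LC-MS/MS (2–5000 ng/mL). Food effect tested by two-sided t test, α = 0.05.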
structure (smiles),measurement,setting,value
O=C(O)CNC(=O)c1c(O)c2ccccc2n(OCC2CC2)c1=O [ZYAN1],"tolerated dose, single-dose study",[1],up to 800 mg/kg
same,maximum tolerated dose (MTD),[2]; 1-month toxicity study,15 mg/kg
same,no observed adverse effect level (NOAEL),[2]; 28-day toxicity study,5 mg/kg
same,dose proportionality of C max and AUC,"[3]; 30-fold single dose range, slight deviation at higher doses",almost dose-proportional increase
same,"V d, range",[3]; across single doses 10-300 mg,28 to 47 L
same,"apparent oral CL, range",[3]; across single doses 10-300 mg,2 to 2.9 L/h
same,t max,[3]; single oral dose 10 mg,2.50 (1.50–3.00) h
same,AUCt,[3]; single oral dose 10 mg,3597.269 ± 549.116 ng·h/mL
same,AUC∞,[3]; single oral dose 10 mg,3659.531 ± 551.508 ng·h/mL
same,C max,[3]; single oral dose 10 mg,566.467 ± 163.031 ng/mL
same,CL/F_obs,[3]; single oral dose 10 mg,2784.592 ± 417.679 mL/h
same,V z/F_obs,[3]; single oral dose 10 mg,"27,683.707 ± 4805.113 mL"
same,t ½,[3]; single oral dose 10 mg,6.976 ± 1.390 h
same,λz,[3]; single oral dose 10 mg,0.102 ± 0.019 h⁻¹
same,t max,[3]; single oral dose 25 mg,1.25 (1.00–2.50) h
same,AUCt,[3]; single oral dose 25 mg,9177.789 ± 2359.163 ng·h/mL
same,AUC∞,[3]; single oral dose 25 mg,9269.839 ± 2396.986 ng·h/mL
same,C max,[3]; single oral dose 25 mg,1634.500 ± 299.429 ng/mL
same,CL/F_obs,[3]; single oral dose 25 mg,2870.759 ± 817.646 mL/h
same,V z/F_obs,[3]; single oral dose 25 mg,"27,950.696 ± 5329.29 mL"
same,t ½,[3]; single oral dose 25 mg,6.917 ± 0.923 h
same,λz,[3]; single oral dose 25 mg,0.102 ± 0.016 h⁻¹
same,t max,[3]; single oral dose 50 mg,2.25 (1.00–5.00) h
same,AUCt,[3]; single oral dose 50 mg,"24,518.328 ± 5125.235 h·ng/mL"
same,AUC∞,[3]; single oral dose 50 mg,"24,847.379 ± 5242.290 h·ng/mL"
same,C max,[3]; single oral dose 50 mg,2959.333 ± 686.898 ng/mL
same,CL/F_obs,[3]; single oral dose 50 mg,2084.748 ± 417.943 mL/h
same,V z/F_obs,[3]; single oral dose 50 mg,"30,578.971 ± 10,323.282 mL"
same,t ½,[3]; single oral dose 50 mg,10.434 ± 3.857 h
same,λz,[3]; single oral dose 50 mg,0.074 ± 0.024 h⁻¹
same,t max,[3]; single oral dose 100 mg,2.25 (1.00–5.00) h
same,AUCt,[3]; single oral dose 100 mg,"46,844.762 ± 13,259.837 h·ng/mL"
same,AUC∞,[3]; single oral dose 100 mg,"47,320.651 ± 13,358.696 h·ng/mL"
same,C max,[3]; single oral dose 100 mg,6745.000 ± 1958.132 ng/mL
same,CL/F_obs,[3]; single oral dose 100 mg,2271.507 ± 686.413 mL/h
same,V z/F_obs,[3]; single oral dose 100 mg,"33,572.508 ± 10,971.959 mL"
same,t ½,[3]; single oral dose 100 mg,10.685 ± 3.249 h
same,λz,[3]; single oral dose 100 mg,0.071 ± 0.023 h⁻¹
same,t max,[3]; single oral dose 150 mg,3.00 (2.50–5.00) h
same,AUCt,[3]; single oral dose 150 mg,"54,401.071 ± 12,592.181 h·ng/mL"
same,AUC∞,[3]; single oral dose 150 mg,"54,672.481 ± 12,686.075 h·ng/mL"
same,C max,[3]; single oral dose 150 mg,8119.333 ± 1269.627 ng/mL
same,CL/F_obs,[3]; single oral dose 150 mg,2891.042 ± 782.208 mL/h
same,V z/F_obs,[3]; single oral dose 150 mg,"46,536.434 ± 9434.457 mL"
same,t ½,[3]; single oral dose 150 mg,11.357 ± 1.616 h
same,λz,[3]; single oral dose 150 mg,0.062 ± 0.008 h⁻¹
same,t max,[3]; single oral dose 200 mg,2.25 (1.50–5.00) h
same,AUCt,[3]; single oral dose 200 mg,"76,515.016 ± 6992.709 h·ng/mL"
same,AUC∞,[3]; single oral dose 200 mg,"76,728.333 ± 7061.227 h·ng/mL"
same,C max,[3]; single oral dose 200 mg,"12,080.667 ± 3430.123 ng/mL"
same,CL/F_obs,[3]; single oral dose 200 mg,2625.566 ± 248.239 mL/h
same,V z/F_obs,[3]; single oral dose 200 mg,"36,035.031 ± 6400.263 mL"
same,t ½,[3]; single oral dose 200 mg,9.502 ± 1.270 h
same,λz,[3]; single oral dose 200 mg,0.074 ± 0.01 h⁻¹
same,t max,[3]; single oral dose 300 mg,2.00 (1.00–5.00) h
same,AUCt,[3]; single oral dose 300 mg,"115,898.815 ± 45,549.563 h·ng/mL"
same,AUC∞,[3]; single oral dose 300 mg,"116,226.587 ± 45,834.174 h·ng/mL"
same,C max,[3]; single oral dose 300 mg,"17,858.333 ± 2899.189 ng/mL"
same,CL/F_obs,[3]; single oral dose 300 mg,2835.924 ± 799.195 mL/h
same,V z/F_obs,[3]; single oral dose 300 mg,"38,836.681 ± 12,903.706 mL"
same,t ½,[3]; single oral dose 300 mg,9.484 ± 1.325 h
same,λz,[3]; single oral dose 300 mg,0.074 ± 0.011 h⁻¹
same,"t ½, range",[3]; single doses 10-300 mg,6.9 to 11.3 h
same,median time to C max (t max),[3]; single doses 10-300 mg (30-fold range),approximately 2.5 h
same,IC50,PHD enzyme,11.2 µM
same,lag in time to EPO C max from pharmacokinetic t max,"[4]; multiple dosing, similar to single dosing",6 to 8 h
same,serum EPO C max,"[4]; part II, 100 mg on Days 1, 3, 5",14.4 mIU/L
same,serum EPO C max,"[4]; part II, 300 mg on Days 1, 3, 5",60.5 mIU/L
same,"hemoglobin increase on any timepoint, seen in more subjects than placebo","[4]; part II, higher threshold",> 1.0 gm%
same,Adverse events (Test),Part I safety assessment; SAD 25 mg panel,"Rhinorrhea, right lower wisdom tooth pain, sore throat"
same,Adverse events (Test),Part I safety assessment; SAD 50 mg panel,"Dizziness, headache, chest pain, Diarrhea, upper respiratory tract infection"
same,Adverse events (Test),Part I safety assessment; SAD 100 mg panel,"Dizziness, headache, lethargy, nausea, throat irritation, increase in AST, hyperkalemia"
same,Adverse events (Test),Part I safety assessment; SAD 200 mg panel,Back pain
same,drug-related serious adverse events,Part I safety assessment; all study parts,No drug-related serious adverse events were reported
same,severity of AEs possibly related to study treatment,Part I safety assessment; part I,grade 1
same,subjects with AEs possibly related to study treatment,"Part I safety assessment; part I, nine AEs in six subjects, placebo 21%",14%
same,tolerability,Part I safety assessment; single and multiple oral ascending doses,well-tolerated
same,Adverse events (Test),[5]; MAD 150 mg panel,"Headache, dizziness"
same,Adverse events (Test),[5]; MAD 200 mg panel,"Nausea, headache, dizziness, diarrhea, phlebitis"
same,Adverse events (Test),[5]; MAD 300 mg panel,"Supra ventricular extrasystoles, abdominal pain, diarrhea, contusion, back pain, dizziness, headache, nasal congestion, phlebitis"
same,Adverse events (Test),[5]; MSD 100 mg panel (multiple dose),"Headache, dizziness"
same,severity of treatment-related AEs,[5]; part II (ZYAN1 and placebo subjects),"all grade 1 in severity, with the exception of dizziness in two subjects, which was classified as grade 2 in severity"
same,subjects with AEs possibly related to study treatment,"[5]; part II, 16 AEs in 11 subjects, placebo 63%",46%
same,maximum tolerated dose (MTD),[6],60 mg/kg
same,effective dose for inducing hematopoiesis,hemoglobin levels; alternate dosing pattern for a week,15 mg/kg
same,erythropoiesis / hemoglobin levels,"hemoglobin levels; repeated dose model, nephrectomized rats and mice","robust increase in erythropoiesis, resulting in normalization of hemoglobin levels"
same,decrease of C max by ingestion of food,"[7]; fed vs fasting, single 150 mg",2.39 times
same,AUCt,[7]; Fasting,"71,331.577 ± 25,663.234 h·ng/mL"
same,AUC∞,[7]; Fasting,"71,696.758 ± 25,837.440 h·ng/mL"
same,C max,[7]; Fasting,"10,352.800 ± 3076.528 ng/mL"
same,CL/F_obs,[7]; Fasting,2479.865 ± 1333.719 mL/h
same,HL_Lambda_z (terminal half-life),[7]; Fasting,11.048 ± 3.378 h
same,V z/F_obs,[7]; Fasting,"37,927.046 ± 18,082.141 mL"
same,λz,[7]; Fasting,0.067 ± 0.015 h⁻¹
same,AUCt,[7]; Fed (high-fat breakfast),"59,005.375 ± 16,846.249 h·ng/mL"
same,AUC∞,[7]; Fed (high-fat breakfast),"59,561.279 ± 17,228.977 h·ng/mL"
same,C max,[7]; Fed (high-fat breakfast),4322.000 ± 1317.961 ng/mL
same,CL/F_obs,[7]; Fed (high-fat breakfast),2801.105 ± 1109.706 mL/h
same,HL_Lambda_z (terminal half-life),[7]; Fed (high-fat breakfast),11.328 ± 3.691 h
same,V z/F_obs,[7]; Fed (high-fat breakfast),"45,070.176 ± 19,928.748 mL"
same,λz,[7]; Fed (high-fat breakfast),0.066 ± 0.017 h⁻¹
same,"AUC values, fed vs fasting",[7]; single 150 mg,decreased
same,"mean C max, male vs female subjects",[7]; single 150 mg,not statistically significant
same,"mean t ½, fed vs. fasted",[7]; single 150 mg,similar
same,"exposure, female vs male subjects","[7]; single 150 mg, small group, qualitative",female subjects had a higher exposure than males
